Rows were chosen to be rich in hits. Some 2.6% of all compounds tested hit in one or more screens of this group.
MEKK2mut PB1 HTS = MEK5 binding signal on mutant MEKK2 PB1, primary screen, biochemical, multiplex bead flow cytometry, Alexa488-MEK5; Alexa488-MEK5 binding to MEKK2 mutant; percent response, % at 10 µM; hit rate 0.35% among 290,000; AID 1530, 2009; in the data active = percent response above about 24%, passing the limit was not always enough
MEKK3 PB1 HTS = modulators of MEKK3-MEK5 PB1 binding, primary screen, biochemical, wildtype MEKK3, multiplex bead flow cytometry, Alexa488-MEK5; Mitogen-activated protein kinase kinase kinase 3 (Homo sapiens), Q99759; bead-based flow cytometry, Alexa488-MEK5 binding to MEKK3; actives lie on both sides; 0 = blocked by unlabeled MEK5, 100 = vehicle; binding response (% of control), % at 10 µM; hit rate 1.4% among 290,000; AID 1529, 2009;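 active = binding response more than 3 SD above or below the average of its plate-row segment, actives on both sides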;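 note: Alexa488 bead fluorescence after subtracting the streptavidin-only scavenger bead signal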
Target sequence (Q99759 whole entry, looked up): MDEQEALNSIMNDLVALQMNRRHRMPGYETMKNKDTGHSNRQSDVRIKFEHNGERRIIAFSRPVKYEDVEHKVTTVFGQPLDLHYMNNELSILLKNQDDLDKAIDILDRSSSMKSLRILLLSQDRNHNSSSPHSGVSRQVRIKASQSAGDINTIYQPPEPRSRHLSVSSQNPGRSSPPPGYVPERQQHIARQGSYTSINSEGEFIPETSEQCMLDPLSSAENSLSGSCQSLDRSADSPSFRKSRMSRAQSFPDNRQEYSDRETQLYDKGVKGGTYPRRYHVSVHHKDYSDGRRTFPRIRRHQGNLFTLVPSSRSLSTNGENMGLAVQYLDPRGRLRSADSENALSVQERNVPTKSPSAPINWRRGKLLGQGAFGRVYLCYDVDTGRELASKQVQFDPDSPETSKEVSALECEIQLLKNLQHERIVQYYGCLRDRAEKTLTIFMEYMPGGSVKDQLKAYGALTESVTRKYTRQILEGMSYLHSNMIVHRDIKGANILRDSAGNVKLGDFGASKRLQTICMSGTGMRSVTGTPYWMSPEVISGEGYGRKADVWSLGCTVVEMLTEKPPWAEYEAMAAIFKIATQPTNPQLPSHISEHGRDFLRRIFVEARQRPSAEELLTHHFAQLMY
Lipid droplet = inhibitors of hepatocyte lipid droplet formation, primary screen, imaging, high-throughput imaging, BODIPY stain; AML12 mouse hepatocytes, oleate lipid droplets; inhibition, % at 6.5 µM; hit rate 0.4% among 240,000; AID 1656, 2009;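 active = lipid droplet intensity inhibited by at least 50%, with more than 500 cells counted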
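System: AML12 hepatocytes (mouse). Probe or stimulus: oleic acid at 100 µM to induce lipid droplet formation. Times: overnight treatment with compound plus oleate. Detection: Image-based BODIPY and DAPI two-channel analysis. Evaluation: percent inhibition of filter-corrected integrated lipid droplet intensity per well.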
MEKK2 WT-MEK5 = modulators of MEK5 binding to wildtype MEKK2, primary screen, biochemical, multiplex bead flow cytometry, Alexa488-MEK5; Alexa488-MEK5 binding to MEKK2 WT; actives lie on both sides; binding response (% of control), % at 10 µM; hit rate 1.1% among 290,000; AID 1531, 2009; in the data active = binding response below about 67% or above about 130%
MEKK2wt confirm = modulators of MEK5 binding to wildtype MEKK2, confirmation, biochemical, single concentration, multiplex bead flow cytometry. shares compounds with MEKK3 PB1 HTS. Alexa488-MEK5 binding to MEKK2 WT; actives lie on both sides. binding response (% of control), % at 10 µM. hit rate 2.4% among 5,900; in the data active = binding response below about 16% or above about 210%; inactive = in between
MEKK2mut-MEK5 = mutant MEKK2 PB1-MEK5 binding signal retest – biochemical, single concentration, multiplex bead flow cytometry, confirmation | Alexa488-MEK5 binding to MEKK2 mutant | percent response, % at 10 µM | hit rate 2% among 5,900 | shares compounds with MEKK3 PB1 HTS; in the data active = percent response mostly above about 71%, no sharp cut-off; inactive = mostly below about 38%;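 note: higher means compound restores mutant binding toward wildtype level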
MEKK3 confirm = MEKK3 wild-type PB1 binding to MEK5, inhibitors, confirmation, biochemical, bead multiplex flow cytometry, single concentration, wildtype; Alexa488-MEK5 binding to MEKK3; active compounds read low; shares compounds with MEKK3 PB1 HTS; hit rate 1.8% among 5,900; binding response (% of control), % at 10 µM;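 active = binding response below 72% of control, or above a set upper limit, though filed actives all read lower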;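 note: 100% = DMSO only wells and 0% = binding blocked by excess unlabeled MEK5; lower values mean stronger disruption of MEK5 binding to MEKK3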
Starred values were filed as active, the others as inactive; [ ] = remark or other dose.

How did O=S(=O)(Nc1cccnc1)c1cccs1 do in these assays?
MEKK2mut PB1 HTS: -24; MEKK3 PB1 HTS: 41*[inhibitor]; Lipid droplet: 1; MEKK2 WT-MEK5: 54; MEKK2wt confirm: 111; MEKK2mut-MEK5: 14; MEKK3 confirm: 106

What do the screens show for `COc1ccccc1-n1cnnc1SC(C)C(=O)Nc1ccc(NC(C)=O)cc1` (configuration not stated)?
MEKK2mut PB1 HTS: -5; MEKK3 PB1 HTS: 96; Lipid droplet: -40; MEKK2 WT-MEK5: 56*[inhibitor]; MEKK2wt confirm: 95; MEKK2mut-MEK5: -5; MEKK3 confirm: 97

How did O=C1N=C(N2CCN(c3ccccc3)CC2)S/C1=C\c1cn[nH]c1-c1ccccc1 do in these assays?
MEKK2mut PB1 HTS: 0; MEKK3 PB1 HTS: 105; Lipid droplet: 22; MEKK2 WT-MEK5: 100

How did CC(=O)Nn1cnc2c(c1=O)C1(CCCC1)Cc1ccccc1-2 do in these assays?
MEKK2mut PB1 HTS: 1; MEKK3 PB1 HTS: 104; Lipid droplet: 21; MEKK2 WT-MEK5: 94

Results for O=C(NCc1cccs1)N[C@@H](Cc1ccccc1)C(=O)O ?
MEKK2mut PB1 HTS: -26; MEKK3 PB1 HTS: 1.0*[inhibitor]; Lipid droplet: 11; MEKK2 WT-MEK5: -2.0*[inhibitor]; MEKK2wt confirm: 90; MEKK2mut-MEK5: -3; MEKK3 confirm: 86

What do the screens show for `CC1CCc2sc(C(=O)OCC(=O)NCc3ccc(F)cc3)cc2C1` (configuration not stated)?
MEKK2mut PB1 HTS: 4; MEKK3 PB1 HTS: 96; Lipid droplet: -4; MEKK2 WT-MEK5: 105

What do the screens show for `CC1(C(=O)O)CCC(C(=O)NNC(=O)c2ccccc2O)C1(C)C` (configuration not stated)?
MEKK2mut PB1 HTS: 13; MEKK3 PB1 HTS: 109; Lipid droplet: -5; MEKK2 WT-MEK5: 109

What do the screens show for `Cc1cc(-c2n[nH]c(=S)n2/N=C/C=C/c2ccccc2)n[nH]1`?
MEKK2mut PB1 HTS: 0; MEKK3 PB1 HTS: 153*; Lipid droplet: 20; MEKK2 WT-MEK5: 105; MEKK2wt confirm: 103; MEKK2mut-MEK5: 10; MEKK3 confirm: 105

Results for O=C(CCc1nnc(CCCc2ccccc2)o1)NCCN1CCOC1=O ?
MEKK2mut PB1 HTS: -9; MEKK3 PB1 HTS: 101; Lipid droplet: 11; MEKK2 WT-MEK5: 93

How did Cc1ccc(CN2CCN(CC(=O)N=Nc3c(O)[nH]c4ccccc34)CC2)cc1 do in these assays?
MEKK2mut PB1 HTS: 7; MEKK3 PB1 HTS: 96; Lipid droplet: -28; MEKK2 WT-MEK5: 89

Results for CC(=O)N1CC(C)Sc2ccc(S(=O)(=O)NCCc3ccccc3)cc21 (configuration not stated) ?
MEKK2mut PB1 HTS: 5; MEKK3 PB1 HTS: 99; Lipid droplet: 0; MEKK2 WT-MEK5: 107

Results for CN1CCN(c2cc(-c3ccccc3)nc3cc(-c4ccc(F)cc4)nn23)CC1 ?
MEKK2mut PB1 HTS: 34*; MEKK3 PB1 HTS: 113; Lipid droplet: 0; MEKK2 WT-MEK5: 152*; MEKK2wt confirm: 157; MEKK2mut-MEK5: 26; MEKK3 confirm: 108

How did C=CCOc1ccc(C2N3CC4(CC)CN2CC(CC)(C3)C4=O)cc1 (configuration not stated) do in these assays?
MEKK2mut PB1 HTS: -5; MEKK3 PB1 HTS: 82*[inhibitor]; MEKK2 WT-MEK5: 84; MEKK2wt confirm: 114; MEKK2mut-MEK5: 8; MEKK3 confirm: 109

How did Fc1ccccc1-c1csc(=Nc2cccnc2)n1CC1CCCO1 (configuration not stated) do in these assays?
MEKK2mut PB1 HTS: -2; MEKK3 PB1 HTS: 93; Lipid droplet: -12; MEKK2 WT-MEK5: 91

How did Cc1cc(Cl)c2oc(C(=O)N3CCN(c4ccncc4)CC3)c(C)c2c1 do in these assays?
MEKK2mut PB1 HTS: 25*; MEKK3 PB1 HTS: 106; Lipid droplet: -51; MEKK2 WT-MEK5: 147*; MEKK2wt confirm: 153; MEKK2mut-MEK5: 30; MEKK3 confirm: 111

How did COc1cccc(CC2(CO)CCCN(Cc3cc4ccccc4[nH]3)C2)c1 (configuration not stated) do in these assays?
MEKK2mut PB1 HTS: 30; MEKK3 PB1 HTS: 103; Lipid droplet: -4; MEKK2 WT-MEK5: 148*; MEKK2wt confirm: 144; MEKK2mut-MEK5: 20; MEKK3 confirm: 103

What do the screens show for `CC(=O)c1ccc(-c2ccccc2OC(F)(F)F)o1`?
MEKK2mut PB1 HTS: -22; MEKK3 PB1 HTS: 49*[inhibitor]; Lipid droplet: -5; MEKK2 WT-MEK5: 61; MEKK2wt confirm: 100; MEKK2mut-MEK5: -9; MEKK3 confirm: 98

How did O=C(O)/C=C/C(=O)N1CCN(c2cccc(Cl)c2)CC1 do in these assays?
MEKK2mut PB1 HTS: 1; MEKK3 PB1 HTS: 129*; Lipid droplet: -2; MEKK2 WT-MEK5: 116; MEKK2wt confirm: 111; MEKK2mut-MEK5: 6; MEKK3 confirm: 104

How did O=C(O)COc1ccccc1/C=N/NC(=O)c1ccc(F)cc1 do in these assays?
MEKK2mut PB1 HTS: -2; MEKK3 PB1 HTS: 102; Lipid droplet: -7; MEKK2 WT-MEK5: 99

What do the screens show for `O=C(O)C(c1ccccc1)N1C(=O)/C(=C\c2ccc(-c3ccc(Br)cc3)o2)SC1=S` (configuration not stated)?
MEKK2mut PB1 HTS: -14; MEKK3 PB1 HTS: 87; Lipid droplet: -17; MEKK2 WT-MEK5: 65*[inhibitor]; MEKK2wt confirm: 76; MEKK2mut-MEK5: -10; MEKK3 confirm: 94

What do the screens show for `CCCn1c(CNC(=O)Cc2ccccc2)nc2ccccc21`?
MEKK2mut PB1 HTS: -10; MEKK3 PB1 HTS: 32*[inhibitor]; Lipid droplet: 0; MEKK2 WT-MEK5: 38*[inhibitor]; MEKK2wt confirm: 102; MEKK2mut-MEK5: 2; MEKK3 confirm: 101

What do the screens show for `CCOc1ccc(S(=O)(=O)N2CCC(C(=O)NC3CCCCC3)CC2)cc1`?
MEKK2mut PB1 HTS: 7; MEKK3 PB1 HTS: 105; Lipid droplet: 1; MEKK2 WT-MEK5: 110

How did CC1CC(=O)Nc2ccccc2N1C(=O)CN1CCN(c2ccccc2)CC1 (configuration not stated) do in these assays?
MEKK2mut PB1 HTS: -4; MEKK3 PB1 HTS: 94; Lipid droplet: 6; MEKK2 WT-MEK5: -5.0*[inhibitor]; MEKK2wt confirm: 99; MEKK2mut-MEK5: -5; MEKK3 confirm: 99

What do the screens show for `Cc1ccc(C(C)C)cc1OCCCCN1CCCC1`?
MEKK2mut PB1 HTS: -1; MEKK3 PB1 HTS: 100; Lipid droplet: 2; MEKK2 WT-MEK5: 84
